Measured values published in ChEMBL document CHEMBL4038344, “Novel Diarylurea Based Allosteric Modulators of the Cannabinoid CB1 Receptor: Evaluation of Importance of 6-Pyrrolidinylpyridinyl Substitution” (J Med Chem, 2017).
The source made the active and inactive calls. The calls are words filed in the database; no cut-off is given here.

Key:
[1] = biological target: Cannabinoid receptor 1 (Homo sapiens, UniProt P21554); assay: Agonist activity at human CB1 receptor expressed in CHO cells co-expressing Galpha16 assessed as increase in calcium mobilization at 10 uM measured at 1 sec interval for 90 secs by calcium-5 dye based FLIPR assay relative to CP55,940; format: cell-based; conditions: 0.025 h
[2] = biological target: T1, Cannabinoid receptor 2 (Homo sapiens, UniProt P34972); assay: (§1) Agonist activity at human CB2 receptor expressed in CHO cells co-expressing Galpha16 assessed as increase in calcium mobilization at 10 uM measured at 1 sec interval for 90 secs by calcium-5 dye based FLIPR assay relative to CP55,940; format: functional, cell-based
Procedure, shortened: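 CB2 agonist screen in stable human CB2-CHO-RD-HGA16 cells. Cells were Calcium 5 dye-loaded for 45 min at 37 °C in HBSS/HEPES/probenecid buffer, pH 7.4, and pretreated with vehicle. FLIPR Tetra then added compound at a single concentration. Fluorescence (485/525 nm) was expressed as % of CP55,940 Emax.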

[3] = test system: Liver; assay: Clearance in rat liver microsomes in presence of NADPH by LC-MS/MS analysis; format: ADME, microsome
Procedure, shortened: (§2)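 Compound was incubated at 37 °C with rat liver microsomes (0.5 mg/mL protein) in 100 mM potassium phosphate, pH 7.4, with 1 mM NADPH. Samples were taken at 0, 5, 15, 30 and 45 min and quenched 1:1 with ice-cold stop solution containing labetalol. Half-life and clearance are mean ± SD of two independent experiments.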

[4] = test system: Liver; assay: (§3) Half life in rat liver microsomes in presence of NADPH by LC-MS/MS analysis; format: ADME, microsome; conditions: microsomes; procedure, shortened: as §2
[5] = biological target: T1, Cannabinoid receptor 2; assay: as §1, with “Antagonist” for “Agonist”, “inhibition of CP55,940-induced” for “increase in”, “uM preincubated for 15 mins followed by CP55,490 addition” for “uM”; format: functional, cell-based
[6] = biological target: T1, Cannabinoid receptor 2; assay: Antagonist activity at human CB2 receptor expressed in CHO cells co-expressing Galpha16 assessed as inhibition of CP55,940-induced calcium mobilization preincubated for 15 mins followed by CP55,490 addition measured at 1 sec interval for 90 secs by calcium-5 dye based FLIPR assay; format: functional, cell-based
[7] = biological target: Cannabinoid receptor 1 (Rattus norvegicus, UniProt P20272); assay: Allosteric modulation of CB1 receptor in rat cerebellar membranes assessed as inhibition of CP55,940-induced [35S]GTPgammaS binding; format: functional, cell membranes, Cerebellum, Membrane
[8] = test system: Rattus norvegicus; assay: Reduction in cocaine-induced reinstatement of cocaine seeking behavior in Sprague-Dawley rat at 30 mg/kg pretreated for 10 mins followed by cocaine treatment on day following last extinction session; format: functional, organism-based
Procedure, shortened: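 Adult male Sprague-Dawley rats (280-300 g) with jugular catheters self-administered cocaine (0.75 mg/kg/infusion, FR1 rising to FR5) in 2-hr daily sessions for 14 days, followed by extinction. On the day after the last extinction session, compound was given 10 min before a cocaine prime (10 mg/kg i.p.). Active lever presses were counted over the 2-hr reinstatement session.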

[9] = as §3; format: ADME, microsome; conditions: liver microsomes; procedure, shortened: as §2

T1 sequence (P34972 whole entry): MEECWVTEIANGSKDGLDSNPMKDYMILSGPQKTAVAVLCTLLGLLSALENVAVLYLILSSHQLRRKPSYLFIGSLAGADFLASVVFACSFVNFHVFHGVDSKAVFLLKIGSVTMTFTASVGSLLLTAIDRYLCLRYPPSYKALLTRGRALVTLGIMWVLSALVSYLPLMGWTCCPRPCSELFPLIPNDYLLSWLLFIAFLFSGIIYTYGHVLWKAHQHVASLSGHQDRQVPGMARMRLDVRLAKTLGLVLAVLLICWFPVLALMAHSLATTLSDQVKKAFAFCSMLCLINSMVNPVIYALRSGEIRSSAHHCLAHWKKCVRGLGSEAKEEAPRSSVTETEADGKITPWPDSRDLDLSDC
Sequence of Cannabinoid receptor 1 (Homo sapiens, UniProt P21554) (P21554 whole entry): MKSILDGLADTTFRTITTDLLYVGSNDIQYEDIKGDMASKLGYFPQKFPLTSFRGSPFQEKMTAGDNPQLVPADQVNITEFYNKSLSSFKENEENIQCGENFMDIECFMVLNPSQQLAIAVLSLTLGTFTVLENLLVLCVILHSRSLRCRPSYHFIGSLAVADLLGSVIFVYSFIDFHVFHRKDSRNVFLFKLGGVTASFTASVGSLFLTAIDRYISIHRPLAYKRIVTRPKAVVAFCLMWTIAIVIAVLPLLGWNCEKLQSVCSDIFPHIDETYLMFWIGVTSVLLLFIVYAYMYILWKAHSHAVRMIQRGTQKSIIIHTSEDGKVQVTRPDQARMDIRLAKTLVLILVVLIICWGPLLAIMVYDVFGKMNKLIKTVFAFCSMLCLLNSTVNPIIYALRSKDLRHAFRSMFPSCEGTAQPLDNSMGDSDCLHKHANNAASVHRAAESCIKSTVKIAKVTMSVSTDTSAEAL
Sequence of Cannabinoid receptor 1 (Rattus norvegicus, UniProt P20272) (P20272 whole entry): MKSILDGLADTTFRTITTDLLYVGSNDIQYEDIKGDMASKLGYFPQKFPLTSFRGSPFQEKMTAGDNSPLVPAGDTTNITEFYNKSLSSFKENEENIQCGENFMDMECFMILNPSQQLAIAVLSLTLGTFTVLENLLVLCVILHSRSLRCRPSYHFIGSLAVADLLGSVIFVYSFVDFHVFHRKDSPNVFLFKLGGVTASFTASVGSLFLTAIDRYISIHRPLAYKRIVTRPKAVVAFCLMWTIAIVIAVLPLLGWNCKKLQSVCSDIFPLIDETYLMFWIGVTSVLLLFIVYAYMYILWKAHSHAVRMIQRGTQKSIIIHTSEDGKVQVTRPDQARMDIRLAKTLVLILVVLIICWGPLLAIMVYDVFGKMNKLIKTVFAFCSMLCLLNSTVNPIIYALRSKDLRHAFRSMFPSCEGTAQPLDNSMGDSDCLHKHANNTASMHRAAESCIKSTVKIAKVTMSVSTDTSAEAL

Row | SMILES | Emax at 10 µM [1] [%] | Emax [2] [%] | CLH [3] [µL/min/mg] | t1/2 [4] [min] | Imax [5] [%] | IC50 [6] [µM] | IC50 [7] [µM] | Activity [8] | half-life [9] [min]
1 | O=C(Nc1ccc(Cl)cc1)Nc1cccc(-c2ccncc2)c1 | 15 | < 10 | 33.1 | 41.9 | < 50 | – | – | – | –
2 | O=C(Nc1ccc(Cl)cc1)Nc1cccc(-c2ccc(C(=O)c3ccccc3)cc2)c1 | 13 | < 10 | – | – | < 50 | – | – | – | –
3 | O=C(Nc1ccc(Cl)cc1)Nc1cccc(-c2ccccc2)c1 | 5 | < 10 | – | – | < 50 | – | – | – | –
4 | Cc1ccccc1-c1cccc(NC(=O)Nc2ccc(Cl)cc2)c1 | 6 | < 10 | – | – | – | > 10 | – | – | –
5 | O=C(Nc1ccc(Cl)cc1)Nc1cccc(-c2cccc(N3CCCC3)n2)c1 | 28 | < 10 | 113.7 | – | – | > 10 | 0.042 to 0.074 | Active | 13 to 13.4
6 | COc1cc(-c2cccc(NC(=O)Nc3ccc(Cl)cc3)c2)ccn1 | 23 | < 10 | – | – | < 50 | – | – | – | –
7 | O=C(Nc1ccc(Cl)cc1)Nc1cccc(-c2cc(Cl)cc(Cl)c2)c1 | 16 | < 10 | – | – | < 50 | – | – | – | –
8 | CC(C)(C)c1ccc(-c2cccc(NC(=O)Nc3ccc(Cl)cc3)c2)cc1 | 4 | < 10 | – | – | < 50 | – | – | – | –
9 | O=C(Nc1ccc(Cl)cc1)Nc1cccc(-c2cnc3ccccc3c2)c1 | 3 | < 10 | – | – | – | 4.1 | – | – | –
10 | CC(C)Oc1cccc(-c2cccc(NC(=O)Nc3ccc(Cl)cc3)c2)c1 | – | < 10 | – | – | < 50 | – | – | – | –
11 | Cc1ccnc(-c2cccc(NC(=O)Nc3ccc(Cl)cc3)c2)c1 | 3 | < 10 | – | – | < 50 | – | – | – | –
12 | O=C(Nc1ccc(Cl)cc1)Nc1cccc(-c2ccc3c(c2)Cc2ccccc2-3)c1 | 0 | < 10 | – | – | < 50 | – | – | – | –
13 | COc1cccc(-c2cccc(NC(=O)Nc3ccc(Cl)cc3)c2)n1 | 2 | < 10 | – | – | < 50 | – | – | – | –
14 | Cc1cccc(-c2cccc(NC(=O)Nc3ccc(Cl)cc3)c2)c1 | – | < 10 | – | – | < 50 | – | – | – | –
15 | O=C(Nc1ccc(Cl)cc1)Nc1cccc(-c2cccnc2)c1 | 34 | < 10 | – | – | < 50 | – | – | – | –
16 | O=C(Nc1ccc(Cl)cc1)Nc1cccc(-c2cccc([N+](=O)[O-])c2)c1 | 17 | < 10 | – | – | – | > 10 | – | – | –
